Compound activity as filed in PubChem BioAssay.
Rows were chosen to be rich in hits. Some 2.8% of all compounds tested hit in one or more screens of this group.
Rtt109 Vps75: inhibitors of Candida albicans Rtt109/Vps75 histone acetyltransferase; Q5AAJ8; purified Rtt109/Vps75, ThioGlo CoA-SH fluorescence, 4 h; inhibition, % at 34.9 µM; actives 0.16% (n = 330,000);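 active = inhibition of at least 50% in every replicate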
JMJD2C inh: blocks human GASC-1 demethylase activity; Q9H3R0; GST-JMJD2C(1-420) H3K9me3 demethylation, DELFIA europium; inhibition, % at 2.35 µM; actives 0.069% (n = 330,000);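 active = more than half of a compound's replicate wells show inhibition beyond 50%, single wells judged on their own value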;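 note: signal counts dimethyl H3K9 product captured on neutravidin plate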
Target sequence (Q9H3R0 1-420 limits assumed): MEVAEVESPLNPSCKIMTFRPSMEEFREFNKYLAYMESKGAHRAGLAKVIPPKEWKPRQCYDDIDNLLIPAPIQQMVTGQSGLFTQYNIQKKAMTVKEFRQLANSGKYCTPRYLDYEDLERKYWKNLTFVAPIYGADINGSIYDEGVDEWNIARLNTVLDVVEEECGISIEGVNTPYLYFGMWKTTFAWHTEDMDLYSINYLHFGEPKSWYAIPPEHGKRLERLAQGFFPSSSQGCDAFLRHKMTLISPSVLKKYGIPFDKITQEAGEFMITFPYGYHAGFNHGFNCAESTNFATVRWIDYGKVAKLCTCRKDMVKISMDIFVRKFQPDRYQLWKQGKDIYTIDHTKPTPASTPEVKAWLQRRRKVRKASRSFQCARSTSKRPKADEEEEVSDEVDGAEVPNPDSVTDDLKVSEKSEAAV
T cell modulator: T cell immune modulation candidate; 2C CD8+ T cell-vesicle binding, flow cytometry; hits give low values; response (vesicle binding), % at 7 µM; actives 0.068% (n = 330,000);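 active = response, share of CD8 T cells binding vesicles, and their 90th percentile fluorescence all below set limits, cut at about 80% in these data, passing the limit was not always enough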;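 note: values below 100% mean blocked vesicle binding to the CD8+ T cells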
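Also added: QL9-peptide-loaded Drosophila micro-vesicles bearing Ld, ICAM-1 and B7-1; Test system: purified 2C TCR transgenic mouse naive CD8+ T cells; Measured by: cytometric PE anti-B7-1 and Alexa647 anti-CD8 signals after 1% paraformaldehyde fixation; Timing: binding step 1.5 h, 37 °C, antibody labelling 20 min, ice.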
GRIN3A LBD mod: modulators (binders) of human NR3A ligand-binding domain; NR3A LBD differential scanning fluorimetry, Tm shift; 0% = protein alone, 100% = glycine-bound protein; Tm shift relative to glycine control, % at 25 µM; actives 2.5% (n = 340,000); AID 1259313;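 active = melting temperature shift of at least 10% of the positive control shift, at one fixed dose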
Each line names hits and unclear results; the compound was inactive in the other large screens.

O=C(CCc1ccc(S(=O)(=O)NCc2ccccc2)cc1)NCc1ccc2c(c1)OCO2	JMJD2C inh 52
O=C(NCC1(O)CCCCC1)C1CCC(=O)N(Cc2cccc(C(F)(F)F)c2)C1 (stereo not given)	none
COc1ccc(N(CC(=O)NCc2ccc(F)cc2)C(=O)Cn2nnc(-c3ccc(C)o3)n2)cc1OC	none
CC(NC(=O)CN1C(=O)NC2(CCCCCC2)C1=O)c1ccccc1 (stereo not given)	none
COc1cc(NCCCn2ccc(NC(=O)OCc3ccccc3)nc2=O)cc(OC)c1OC	GRIN3A LBD mod 17 (no result: JMJD2C inh, T cell modulator)
Cn1c2ccccc2c(=O)c2ccc(C#Cc3ccc(N)cc3)cc21	GRIN3A LBD mod 12
COc1cccc(C(=O)Nc2ccc(-c3nnc(-c4ccco4)o3)cc2)c1	GRIN3A LBD mod 10
CCOc1ccc(Nc2nc(N)c3ccccc3n2)cc1	GRIN3A LBD mod 28
CCOC(=O)C(Cc1ccc(O)c([N+](=O)[O-])c1)N1C(=O)c2ccccc2C1=O (stereo not given)	none (no result: JMJD2C inh, T cell modulator)
Nc1c(S(=O)(=O)c2cccs2)c2nc3ccccc3nc2n1/N=C/c1cccc(O)c1	GRIN3A LBD mod 28
COc1cc(NCCCn2cnc(C(=O)Nc3ccc(C)c(C)c3)n2)cc(OC)c1OC	none (no result: JMJD2C inh, T cell modulator)
COC(=O)c1c(-c2cc(OC)cc(OC)c2)sc2ccc(OC)cc12	none
O=C(Nc1ccccc1)Nc1ccc2ccccc2c1	GRIN3A LBD mod 25.8
CCN1C(=O)C(CC(=O)Nc2ccc(Br)cc2)N(CCCc2ccccc2)C1=S (stereo not given)	GRIN3A LBD mod 16.0
Cc1ccc(SCCNC(=O)c2ccc(C)c(S(=O)(=O)Nc3cccc(C)c3)c2)cc1	none
COc1cc2nc(Nc3ccc(C)c(Cl)c3)nc(N)c2cc1OC	GRIN3A LBD mod 28
Cc1noc(/C=C/N(C)C)c1S(=O)(=O)N1CCCC(C(=O)N2CCCCC2)C1 (stereo not given)	GRIN3A LBD mod 14
Cc1ccccc1CN1CCNC(=O)C1CC(=O)NCCN1CCCCC1=O (stereo not given)	GRIN3A LBD mod 11
Cc1ccccc1OCCn1c(S(=O)(=O)O)nc2c(N)ncnc21	none
CCOc1ccc(S(=O)(=O)N2CCOCC2)cc1NC(=O)CSCC(=O)Nc1ccc(OC)cc1	none (no result: JMJD2C inh, T cell modulator)
Cc1ccc(C(CC(=O)N2CCCCC2)c2ccccc2)c(O)c1C (stereo not given)	GRIN3A LBD mod 13.4
COc1ccc(/C=C/C(=O)Nc2ccccc2C(=O)N2CCCC2)cc1	none
O=C(CSc1nnnn1C1CC1)Nc1ccc(S(=O)(=O)N2CCOCC2)cc1	none
O=C(NCc1ccncc1)C1CCN(S(=O)(=O)Cc2ccccc2)CC1	none
Cc1[nH]c2ccccc2c1C(=O)COC(=O)C1CC(O)CN1S(=O)(=O)c1ccc(Cl)cc1 (stereo not given)	none (no result: JMJD2C inh)
O=C(OCc1ccc(Cl)c(Cl)c1)c1ccc[nH]1	none
CNC(=O)c1cc(S(=O)(=O)Nc2ccc(C)cc2C)ccc1C	GRIN3A LBD mod 14
Cn1c(CC(=O)Nc2ccc(Cl)c(Cl)c2)n[nH]c1=S	none
CCCCCCCCCCNC(=O)C(=O)Nc1ccccn1	GRIN3A LBD mod 12.2
O=C(Nc1cc(Cl)ccc1N1CCOCC1)c1ccc(N2CCCCC2)c([N+](=O)[O-])c1	none
CCOc1ccc2nc(SCC(=O)c3ccc(C)s3)sc2c1	none
Cn1c(NC(=O)c2ccc(F)cc2)c(-c2ccccn2)c(=O)c2ccccc21	none (no result: Rtt109 Vps75)
Cc1ccc(-c2c(C(=O)O)c(C(=O)O)c3n2CSC3)cc1	none
O=[N+]([O-])c1ccc2nc(-c3ccc(Cl)cc3)n(OCc3ccccc3)c2c1	GRIN3A LBD mod 18
CC1CCN=C(N)S1 (stereo not given)	none
Cc1cc2nc(-c3ccc(SCC(=O)Nc4ccc5c(c4)OCCO5)nc3)[nH]c2cc1C	GRIN3A LBD mod 15
CN(Cc1ccco1)C(=O)CSc1nc(C2CC2)n(-c2ccccc2)n1	none (no result: JMJD2C inh, T cell modulator)
CCOC(=O)C1=C(COC(=O)c2ccccc2[N+](=O)[O-])NC(=O)NC1C (stereo not given)	none
CC1CN(S(=O)(=O)c2ccc(NC(=O)c3cc(-c4ccccc4O)n[nH]3)cc2)CC(C)O1 (stereo not given)	GRIN3A LBD mod 36
CN(Cc1ccc(F)cc1)C(=O)C(Cc1ccccc1)NC(=O)c1ccccc1 (stereo not given)	none
Cc1ccc(C(=O)CCC(=O)N2CCN(c3ccccc3O)CC2)cc1	GRIN3A LBD mod 19.5
Cc1ccc(OCCNC(=O)c2ccccc2OCc2c(C)noc2C)cc1	none (no result: JMJD2C inh, T cell modulator)
Cc1cc(C)nc(NS(=O)(=O)c2ccc(NC(=O)CN3C(=O)S/C(=C\c4ccccc4)C3=O)cc2)n1	GRIN3A LBD mod 11.3
O=C(CN1CCN(CC(=O)Nc2ccccc2Cc2ccccc2)CC1)Nc1ccccc1Cl	none
CCN(CC(=O)NCc1ccc(F)cc1)C(=O)c1ccc2c(c1)OCO2	none
Cc1ccc(S(=O)(=O)C2(C(=O)NC3CCCCC3)CC2)cc1	GRIN3A LBD mod 26
CC(=O)NNC(=S)Nc1cccc(F)c1	none
COc1c2occc2c(OC)c2c(=O)cc(C(F)(F)F)oc12	GRIN3A LBD mod 16
O=C(c1ccc2ncsc2c1)N1CCN(c2cccc(C(F)(F)F)c2)CC1	none (no result: JMJD2C inh, T cell modulator)
CCOC(=O)c1ccc(Nc2ccc(-c3ccc(OC)c(OC)c3)nn2)cc1	GRIN3A LBD mod 26
Cc1cccc(-n2c(-c3csc(C(C)C)c3)n[nH]c2=S)c1	none
Cc1cc(C(=O)N/N=C/c2ccc(-c3cccc(Cl)c3)o2)n[nH]1	GRIN3A LBD mod 16
COc1cc(/C=C2/C(=N)N3C=CSC3=NC2=O)ccc1OCCCOc1c(C)cccc1C	none
CNC(=O)c1cc(S(=O)(=O)NC2CCCCCC2)ccc1C	none (no result: T cell modulator)
O=C(Cc1ccccc1)NC(NC(=S)Nc1cc(Cl)ccc1Cl)C(Cl)(Cl)Cl (stereo not given)	GRIN3A LBD mod 16
O=C(CC1C(=O)Nc2ccccc2N1CC(=O)N1CCCC1)Nc1ccc(Br)cc1 (stereo not given)	none (no result: JMJD2C inh)
CCOC(=O)C1CCN(C(=O)COC(=O)C23CC4CC(CC(C4)C2)C3)CC1	none
CCN(CC(=O)NCc1cccs1)C(=O)Cc1ccc(C)c(C)c1	none
O=C(CCNS(=O)(=O)c1ccc(Cl)cc1)N1CCOCC1	none
CCC(Sc1ccccn1)C(=O)Nc1cccc([N+](=O)[O-])c1 (stereo not given)	GRIN3A LBD mod 17
O=C(N/N=C/c1c(Cl)cccc1Cl)C(=O)NC1CC1	GRIN3A LBD mod 10
Cn1c(=O)oc2cc(S(=O)(=O)N3CCN(c4ccccc4F)CC3)ccc21	GRIN3A LBD mod 12
Cc1cc(C)nc(N/N=C/c2ccccc2OCc2ccccc2)n1	GRIN3A LBD mod 12
Cc1ccc(C)c(NC(=O)CSc2n[nH]c(-c3ccccn3)n2)c1	none
CNS(=O)(=O)c1cccc(C(=O)OCC(=O)c2ccc[nH]2)c1	GRIN3A LBD mod 39.0
Oc1ccc(/C=N/Nc2ccnc3cc(Cl)ccc23)c(O)c1O	GRIN3A LBD mod 18.5
CCOC(=O)C1=C(C)Nc2sc(C(=O)c3ccc(F)cc3)c(N)c2C1c1ccc(C(=O)OC)cc1 (stereo not given)	GRIN3A LBD mod 13
CC1C(=O)N(c2ccc(S(=O)(=O)N(C)C)cc2)C1(/C=C/c1ccccc1)C(=O)NC1CCCC1 (stereo not given)	GRIN3A LBD mod 28
O=C(NCc1cccc(F)c1)C1CCN(S(=O)(=O)Cc2ccccc2)CC1	JMJD2C inh 72.6
CC(=O)Nc1cccc(NC(=O)CSc2nc(C)c(C)c(C)c2C#N)c1	none
COc1ccc(CNc2nc3ccccc3s2)cc1OC	none
